Most compounds without a hit are left out; they make up all but 11% or so of the library.
D1 allo mod – allosterically modulates the human D1 dopamine receptor | P21728 | HEK293 D1, CRE-luciferase, dopamine EC30 potentiation; actives deviate in either direction | B-score at 10 µM | 58,000 compounds, 5.9% hits | AID 641;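 active = luminescence count or its row- and column-corrected plate score outside the 99.7% band of the plate's sample wells, on either side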
SF-1 act – SF-1 (human) activation; activation, % at 10 µM; Q13285; CHO-K1 Gal4-SF-1 LBD luciferase reporter; % increase over DMSO SF-1-specific signal; 65,000 compounds, 1.9% hits; AID 522;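 active = activation above the mean activation of all tested compounds plus 3 SD, cut at about 50% in these data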
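Material: CHO-K1 cells with Gal4–hSF-1 LBD chimera plus Gal4-driven luciferase / Input: 4,000 CHO-K1 cells per well / Incubation: compound exposure 20 h at 37 °C / Signal: luminescence read 15 min after SteadyLite luciferase reagent, after room-temperature equilibration / Read-out: percent activation versus DMSO / Benchmarks: DMSO negative control and −SF1 background wells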
M1 antag – antagonists of rat M1 muscarinic receptor; P08482; CHO-M1 cells, Fluo-4 calcium, ACh EC80 antagonist mode; stronger effect = lower value; B-score at 10 µM; 64,000 compounds, 3.4% hits;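 active = calcium fluorescence response, raw or row-and-column corrected B-score, differing from the plate sample mean either way at a set confidence level, mostly lower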
Target sequence (P08482 whole entry, looked up): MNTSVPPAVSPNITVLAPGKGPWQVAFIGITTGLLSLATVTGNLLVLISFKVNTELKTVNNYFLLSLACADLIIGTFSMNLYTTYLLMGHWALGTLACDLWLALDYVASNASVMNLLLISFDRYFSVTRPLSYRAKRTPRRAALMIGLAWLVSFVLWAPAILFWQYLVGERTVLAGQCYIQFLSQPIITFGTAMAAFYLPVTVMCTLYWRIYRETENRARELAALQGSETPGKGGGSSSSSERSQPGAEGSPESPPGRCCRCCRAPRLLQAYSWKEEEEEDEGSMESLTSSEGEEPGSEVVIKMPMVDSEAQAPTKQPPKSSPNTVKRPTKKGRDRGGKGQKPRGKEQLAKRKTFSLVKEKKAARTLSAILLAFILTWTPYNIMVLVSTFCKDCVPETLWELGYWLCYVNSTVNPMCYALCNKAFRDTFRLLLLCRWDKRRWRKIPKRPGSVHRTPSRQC
Htt clearance – compounds clearing mutant huntingtin protein | inhibition, % at 1.5 µM | 47,000 compounds, 0.42% hits | AID 853 | HeLa Exon1htt(103Q)mCFP, aggregate imaging; zero = plate's median compound well;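 active = inhibition of aggregate fluorescence above about 70%, also judged a hit by eye on the cell image, limit read from the data, passing the limit was not always enough; inconclusive = no rule stated for this call; inactive = not judged a hit on image review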;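 also: cells exposed to compound for three days before fixation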
RORA act – RORA (human) activation; P35398; CHO-K1 Gal4-RORA LBD luciferase reporter, luminescence; percent increase over mock-subtracted basal signal; activation, % at 10 µM; 65,000 compounds, 1.5% hits; AID 560;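 active = activation above the mean of all tested compounds plus 3 SD, cut at about 49% in these data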;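 also: 0% = DMSO-treated RORA cells and 100% = added signal equal to DMSO minus mock-transfected cells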
M1 agonist – activates the M1 muscarinic receptor; B-score at 10 µM; CHO-M1 cells, Fluo-4 calcium fluorescence, agonist mode; stronger effect = higher value; 64,000 compounds, 3% hits; AID 626;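 active = fluorescence rise, raw or as B-score row- and column-corrected plate score, outside the 99.7% band of its plate's samples, either direction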
* marks the source's active call; other numbers are inactive results; ? = inconclusive; nt = not tested or not shown.

SMILES	D1 allo mod	SF-1 act	M1 antag	Htt clearance	RORA act	M1 agonist
CCOC(=O)c1cnn2c(C)cc(-c3ccc(F)cc3)nc12	-0.72	28	0.81	8	68*	-0.83
Cc1sc(NC(=O)c2ccc(Cl)s2)c(C(N)=O)c1C	2.7	101*	0	nt	66*	0
CCCn1nnc(NC(=O)c2cccc(OCC)c2)n1	-1.5	66*	-0.0012	23	52*	-0.1
C=C(C)Cn1c(N2CC(C)CC(C)C2)nc2c1c(=O)[nH]c(=O)n2C (centres undefined)	7*	-23	0.36	nt	-8	1.2
COc1ccc(Cn2nnnc2C(c2cccs2)N2CCOCC2)cc1 (centres undefined)	-1.2	-7	2.3*	26	-15	-0.0052
CC(=O)Nc1sc2c(c1CN1CCN(c3ccccn3)CC1)CCCC2	-3.3*	-2	-0.53	nt	2	-0.3
Cc1nc2ccc(F)cc2cc1C(=O)NC(C)C	-0.03	4	0.19	32	20	-0.86
CC(C)Cc1nc(C(N)=O)c2[nH]c(=O)n(-c3ccc(F)cc3)c2n1	0.37	0	0.077	nt	-6	-0.28
CCOC(=O)Cc1csc(NC(=O)COc2ccccc2)n1	0.048	-4	-1	nt	-6	-1.4
O=C(CCCCn1c(=O)c2ccccc2n(Cc2ccc(F)cc2Cl)c1=O)NCc1ccco1	14*	7	0.43	nt	22	-0.65
Cc1cc(NCCO)nc(N2CCOCC2)n1	nt	nt	nt	-11	nt	nt
NC(=O)C1CCN(C(=O)c2ccc(NC3=NC4CS(=O)(=O)CC4S3)cc2)CC1 (centres undefined)	nt	nt	nt	-29	nt	nt
CCN1CCN(c2ccc(NC(=O)Cc3ccccc3)cc2)CC1	-4.7*	8	-0.3	-20	-3	0.67
Clc1ccc(OCc2nnc(-c3ccccc3Br)o2)c(Cl)c1	-0.3	30	-0.03	28	90*	-0.9
N#CCCN1CCN(S(=O)(=O)c2ccc(S(=O)(=O)N3CCOCC3)cc2)CC1	-0.14	7	0.31	nt	1	-0.21
O=C(Nc1cnc2ccccc2c1)c1ccncc1	nt	30	0.32	nt	74*	-0.23
CCCCC(=O)NC(Nc1nc(C2CC2)cs1)(C(=O)OCC)C(F)(F)F (centres undefined)	-0.47	-5	-2.2	nt	12	0.93
c1ccc(/N=C2\N=C(Nc3ccccn3)c3ccccc32)nc1	14*	-86	nt	nt	-47	nt
COc1cc(SC)ccc1C(=O)Nc1ccccc1C#N	nt	60*	-0.0076	?	26	-0.0068
COc1ccc(OC)c(NC(=O)CSC2=C(C#N)C(c3ccco3)C3=C(CCCC3=O)N2)c1 (centres undefined)	nt	-12	-0.38	nt	-22	-0.064
Nc1c(C(=O)NC2CC2)c2nc3ccccc3nc2n1-c1ccc2c(c1)OCO2	-1.3	-12	-0.14	16	18	-0.54
O=C(CCN1CCc2ccccc2C1)Nc1ccccc1	0.1	6	nt	33	12	nt
Cc1cc(C)nc(SCc2nnc(SCC(=O)Nc3cc(C(F)(F)F)ccc3Cl)o2)n1	0.15	-1	nt	-375	-1	nt
CCOC(=O)c1ccccc1NC(=O)Cn1cnc2c(cnn2-c2ccc(OC)cc2)c1=O	-0.8	-2	-0.93	86*	-14	-0.066
Cc1ccc(N2C(=O)C3ON(c4ccccc4)C(c4ccncc4)C3C2=O)c(C)c1 (centres undefined)	nt	-4	-0.5	-3	-11	-0.0093
SMILES	D1 allo mod	SF-1 act	M1 antag	Htt clearance	RORA act	M1 agonist
COc1ccc(-c2noc(CCCC(=O)NCCc3ccccc3)n2)cc1OC	0.59	-60	-1.3	-53	-39	-0.69
CC(C)COc1ccc(-c2nnc(-c3ccco3)o2)cc1	-5.5*	-5	nt	nt	-26	nt
CCC1CCc2c(sc3nc(SCC(=O)NCc4ccco4)n(-c4ccccc4)c(=O)c23)C1 (centres undefined)	nt	nt	nt	32	nt	nt
CCOC(=O)c1cc2cc(OC)ccc2[nH]1	nt	73*	-0.15	nt	12	0.58
CN(C)CCCNc1cn[nH]c(=O)c1Cl	nt	nt	nt	42	nt	nt
Cc1sc(NC(=O)c2ccco2)nc1-c1ccc2c(c1)CC(C)N2C(=O)C1CC1 (centres undefined)	-3.6*	41	-3.6*	nt	39	14*
CN1CCN(S(=O)(=O)c2ccc(NC(=O)c3csc4ccccc34)cc2)CC1	-1.9*	9	-0.029	nt	-9	0.28
O=C(NCc1ccco1)c1cc2c(s1)CCCCC2	-1.3	70*	-0.83	-29	7	0.44
COc1ccc(OC)c(C(=O)c2coc3ccc(O)cc23)c1	-0.14	17	0.027	32	18	-0.05
COC(=O)c1cccc(S(=O)(=O)N2CCN(c3nc4ccccc4s3)CC2)c1	-2.8*	-10	0.64	nt	10	0.79
CCOC(=O)Cc1csc(NC(=O)CSc2ncnc3c2cnn3-c2ccc(OC)cc2)n1	-4.2*	15	0.075	8	-6	0.028
CCCCc1ccc(NC(=O)C2CCCO2)cc1 (centres undefined)	-0.082	33	-0.41	nt	76*	-0.25
COc1cccc(C2NC(=O)NC(O)(C(F)(F)F)C2C(=O)c2cccnc2)c1OC (centres undefined)	1.9	0	0.79	nt	-8	1.9
Cc1ccc2nc(-c3ccc(NC(=O)c4ccco4)cc3)[nH]c2c1	-0.0094	50*	0.16	-24	31	0.58
Cc1cccc(-n2ncc3c(N4CCC(C)CC4)ncnc32)c1	-4.3*	70*	-0.15	-9	36	-0.0017
CCOC(=O)N1CCC(NC(=O)c2ccc3c(c2)sc2nc(-c4ccccc4)cn23)CC1	nt	22	nt	6	53*	nt
COc1ccc(-c2noc(CSc3nnc(Cc4ccccc4)n3-c3cccc(C)c3)n2)cc1OC	1.5	-2	-1.6	9	2	0.13
O=C(c1ccc(-c2ccccc2)cc1)N1CCC(C(=O)N2CCCC2)CC1	-0.84	-3	0.98	nt	-7	0.78
COc1c(Cl)cc(-c2noc(C)c2C(=O)NC(C)C)cc1Cl	0.21	17	0.39	nt	-8	0.39
COc1ccc(CCNC(=O)c2ccncc2)cc1OC	0.076	-5	-0.031	-39	18	-0.31
Nc1c2c(nc3ccn(Cc4ccccc4)c(=O)c13)CCC2	-3.2*	-4	-0.79	12	8	0.73
COc1nc(C)ccc1-c1noc(-c2ccco2)n1	-1.3*	17	nt	-3	67*	nt
COc1ccc(C2NC3=C(CCC3)C3(C#N)C4(N=C(N)C23C#N)OCCO4)cc1 (centres undefined)	-3.5*	0	0.031	-25	-6	-0.059
CC(C)n1c(SCc2ccc(Cl)cc2)nc2c1c(=O)[nH]c(=O)n2C	1.9	-15	0.092	19	23	-0.14
Cc1cccc(N2CCN(C(=O)Cn3nc(Cc4ccncc4)c4ccccc4c3=O)CC2)c1C	2.8	2	-0.54	18	1	-0.26
SMILES	D1 allo mod	SF-1 act	M1 antag	Htt clearance	RORA act	M1 agonist
Cc1ccccc1-c1c(C)oc2cc(O)ccc2c1=O	-1	-4	0.1	nt	-6	-0.088
C=CCn1nnnc1SCC(=O)Nc1cccc(OC)c1	0.081	5	11*	nt	5	-0.66
COC(=O)c1ccc2ccn(CC(=O)NC3CCCCC3)c2c1	nt	nt	nt	-13	nt	nt
CC1(C)Cc2nc(N)c(C(=O)NCCO)cc2CO1	nt	9	6.6*	nt	-8	0.94
Cc1cc(NC(=O)c2ccco2)ncc1NC(=O)Cc1ccccc1	-2.2	41	0.00012	nt	57*	-0.039
CCN1CCN(Cc2coc3ccc(C)cc3c2=O)CC1	-0.13	1	-0.26	nt	-9	0.012
OC(COc1ccc2ccccc2c1)CN1CCN(c2ccc(F)cc2)CC1 (centres undefined)	-1.1	-9	0.78	nt	6	0.29
